Assays:
EBC-1 [1] = test: Antiproliferative activity against human EBC1 cells at 1 uM after 72 hrs by Cell Titer-Glo assay; type: functional
In short: (§1)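 Cell Titer-Glo viability assay. Exponentially growing cells were plated at 4000 per well in RPMI-1640 with 10% FPS and incubated 12 h at 37 °C in 5% CO2. Compound was then added at the indicated final concentrations and cells were held 72 h at 37 °C in 5% CO2. CTG reagent was applied for 10 min at room temperature. Inhibition % = (1 − Vsample/Vvehicle control) × 100.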

EBC-1 [2] = test: Antiproliferative activity against human EBC1 cells at 5 uM after 72 hrs by Cell Titer-Glo assay; type: functional; in short: as §1
SNU-5 = test: Antiproliferative activity against human SNU5 cells at 5 uM after 72 hrs by Cell Titer-Glo assay; type: functional; in short: as §1
EBC-1 [3] = test: Antiproliferative activity against human EBC1 cells after 72 hrs by Cell Titer-Glo assay; type: functional, cell-based; conditions: EBC-1, 72 h; in short: as §1
MKN-45 [4] = test: Antiproliferative activity against human MKN45 cells at 5 uM after 72 hrs by Cell Titer-Glo assay; type: functional; in short: as §1
MKN-45 [5] = test: Antiproliferative activity against human MKN45 cells at 1 uM after 72 hrs by Cell Titer-Glo assay; type: functional; in short: as §1
[6] = target: T1, Hepatocyte growth factor receptor (Homo sapiens, UniProt P08581); test: Inhibition of GST-tagged human c-MET preincubated for 20 mins followed by [33P]-ATP addition and measured after 2 hrs by Hot-Spot kinase assay
T1 sequence (P08581 whole entry): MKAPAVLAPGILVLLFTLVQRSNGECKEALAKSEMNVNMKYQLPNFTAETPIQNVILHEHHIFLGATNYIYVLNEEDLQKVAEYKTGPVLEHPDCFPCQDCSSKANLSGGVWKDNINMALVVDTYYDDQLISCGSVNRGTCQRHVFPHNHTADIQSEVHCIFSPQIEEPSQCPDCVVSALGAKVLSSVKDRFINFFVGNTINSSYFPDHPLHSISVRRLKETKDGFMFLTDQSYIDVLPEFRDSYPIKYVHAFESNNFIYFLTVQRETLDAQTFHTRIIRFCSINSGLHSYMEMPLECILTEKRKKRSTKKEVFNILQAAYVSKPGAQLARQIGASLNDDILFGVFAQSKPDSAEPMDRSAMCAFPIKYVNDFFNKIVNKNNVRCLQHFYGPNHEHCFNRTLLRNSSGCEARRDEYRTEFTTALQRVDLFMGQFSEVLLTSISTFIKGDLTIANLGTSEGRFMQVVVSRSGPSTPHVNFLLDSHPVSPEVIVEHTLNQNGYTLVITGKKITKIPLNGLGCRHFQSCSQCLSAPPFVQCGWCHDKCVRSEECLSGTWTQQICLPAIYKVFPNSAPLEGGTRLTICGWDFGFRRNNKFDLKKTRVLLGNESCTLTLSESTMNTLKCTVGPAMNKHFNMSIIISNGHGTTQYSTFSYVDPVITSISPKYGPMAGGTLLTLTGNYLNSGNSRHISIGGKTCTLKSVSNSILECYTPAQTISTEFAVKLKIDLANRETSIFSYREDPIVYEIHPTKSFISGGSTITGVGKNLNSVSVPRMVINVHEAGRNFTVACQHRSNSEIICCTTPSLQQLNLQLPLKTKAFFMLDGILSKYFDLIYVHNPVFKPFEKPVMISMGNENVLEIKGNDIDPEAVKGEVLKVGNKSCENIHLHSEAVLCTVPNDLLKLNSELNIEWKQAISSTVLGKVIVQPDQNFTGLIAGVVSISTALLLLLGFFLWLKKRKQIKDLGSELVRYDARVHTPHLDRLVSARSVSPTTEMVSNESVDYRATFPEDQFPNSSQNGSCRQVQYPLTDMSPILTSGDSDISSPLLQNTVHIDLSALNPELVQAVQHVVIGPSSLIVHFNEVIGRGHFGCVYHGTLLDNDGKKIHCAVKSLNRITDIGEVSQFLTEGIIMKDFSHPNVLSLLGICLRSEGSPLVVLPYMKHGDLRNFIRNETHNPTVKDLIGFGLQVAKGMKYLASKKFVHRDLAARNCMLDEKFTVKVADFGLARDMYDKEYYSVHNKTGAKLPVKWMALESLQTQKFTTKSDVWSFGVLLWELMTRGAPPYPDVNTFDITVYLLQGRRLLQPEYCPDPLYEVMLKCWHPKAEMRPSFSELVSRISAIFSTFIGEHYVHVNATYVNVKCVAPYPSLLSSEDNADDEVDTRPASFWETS

[7] = target: Tyrosine-protein kinase Lck (Homo sapiens) (UniProt P06239); test: Inhibition of GST-tagged human LCK at 5 uM preincubated for 20 mins followed by [33P]-ATP addition measured after 2 hrs by Hot-Spot kinase assay
In short: (§2)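 Radiometric filter-binding assay with 5 nM human GST-tagged kinase and substrate. Buffer was 20 mM Hepes pH 7.5, 10 mM MgCl2, 1 mM EGTA, 0.02% Brij35, 0.02 mg/mL BSA, 0.1 mM Na3VO4, 2 mM DTT and 1% DMSO. Compound in DMSO was preincubated with kinase for 20 min at room temperature. 33P-ATP was then added and the reaction ran 2 h at room temperature. IC50 values came from curve fitting.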

[8] = target: Platelet-derived growth factor receptor alpha (Homo sapiens) (UniProt P16234); test: Inhibition of GST-tagged human PDGFRalpha at 5 uM preincubated for 20 mins followed by [33P]-ATP addition measured after 2 hrs by Hot-Spot kinase assay; in short: as §2
[9] = target: T2, Receptor-type tyrosine-protein kinase FLT3 (Homo sapiens, UniProt P36888); test: Inhibition of GST-tagged human FLT3 preincubated for 20 mins followed by [33P]-ATP addition measured after 2 hrs by Hot-Spot kinase assay; in short: as §2
T2 sequence (P36888 whole entry): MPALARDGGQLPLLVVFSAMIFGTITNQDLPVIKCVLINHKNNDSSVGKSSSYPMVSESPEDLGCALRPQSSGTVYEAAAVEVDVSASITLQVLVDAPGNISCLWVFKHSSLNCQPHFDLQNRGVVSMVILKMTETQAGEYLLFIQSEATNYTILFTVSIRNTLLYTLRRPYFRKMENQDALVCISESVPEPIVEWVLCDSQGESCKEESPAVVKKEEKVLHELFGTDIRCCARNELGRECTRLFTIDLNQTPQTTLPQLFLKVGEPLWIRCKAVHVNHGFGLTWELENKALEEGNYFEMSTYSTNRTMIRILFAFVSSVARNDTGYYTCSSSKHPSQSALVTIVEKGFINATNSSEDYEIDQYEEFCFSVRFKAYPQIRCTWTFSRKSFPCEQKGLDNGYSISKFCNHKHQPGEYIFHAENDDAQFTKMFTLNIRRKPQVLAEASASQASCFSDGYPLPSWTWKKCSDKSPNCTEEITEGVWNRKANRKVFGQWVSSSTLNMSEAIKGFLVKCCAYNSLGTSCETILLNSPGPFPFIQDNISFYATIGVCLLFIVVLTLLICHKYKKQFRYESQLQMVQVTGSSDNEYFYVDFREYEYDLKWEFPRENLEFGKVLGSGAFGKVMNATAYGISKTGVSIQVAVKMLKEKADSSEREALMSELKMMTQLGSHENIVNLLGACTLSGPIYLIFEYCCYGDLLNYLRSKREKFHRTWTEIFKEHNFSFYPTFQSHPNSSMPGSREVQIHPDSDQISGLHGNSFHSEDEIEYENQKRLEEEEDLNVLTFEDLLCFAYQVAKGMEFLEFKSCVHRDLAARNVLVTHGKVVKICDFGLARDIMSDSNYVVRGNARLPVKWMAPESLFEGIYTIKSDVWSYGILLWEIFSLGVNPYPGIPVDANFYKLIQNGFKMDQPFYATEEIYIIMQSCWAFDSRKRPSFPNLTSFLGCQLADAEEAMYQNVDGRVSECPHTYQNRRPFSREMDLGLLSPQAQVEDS

[10] = target: Vascular endothelial growth factor receptor 1 (Homo sapiens) (UniProt P17948); test: Inhibition of GST-tagged human FLT1 at 5 uM preincubated for 20 mins followed by [33P]-ATP addition measured after 2 hrs by Hot-Spot kinase assay; in short: as §2
[11] = target: Proto-oncogene tyrosine-protein kinase receptor Ret (Homo sapiens) (UniProt P07949); test: Inhibition of GST-tagged human RET at 5 uM preincubated for 20 mins followed by [33P]-ATP addition measured after 2 hrs by Hot-Spot kinase assay; in short: as §2
Chain of Proto-oncogene tyrosine-protein kinase receptor Ret (Homo sapiens) (P07949 whole entry): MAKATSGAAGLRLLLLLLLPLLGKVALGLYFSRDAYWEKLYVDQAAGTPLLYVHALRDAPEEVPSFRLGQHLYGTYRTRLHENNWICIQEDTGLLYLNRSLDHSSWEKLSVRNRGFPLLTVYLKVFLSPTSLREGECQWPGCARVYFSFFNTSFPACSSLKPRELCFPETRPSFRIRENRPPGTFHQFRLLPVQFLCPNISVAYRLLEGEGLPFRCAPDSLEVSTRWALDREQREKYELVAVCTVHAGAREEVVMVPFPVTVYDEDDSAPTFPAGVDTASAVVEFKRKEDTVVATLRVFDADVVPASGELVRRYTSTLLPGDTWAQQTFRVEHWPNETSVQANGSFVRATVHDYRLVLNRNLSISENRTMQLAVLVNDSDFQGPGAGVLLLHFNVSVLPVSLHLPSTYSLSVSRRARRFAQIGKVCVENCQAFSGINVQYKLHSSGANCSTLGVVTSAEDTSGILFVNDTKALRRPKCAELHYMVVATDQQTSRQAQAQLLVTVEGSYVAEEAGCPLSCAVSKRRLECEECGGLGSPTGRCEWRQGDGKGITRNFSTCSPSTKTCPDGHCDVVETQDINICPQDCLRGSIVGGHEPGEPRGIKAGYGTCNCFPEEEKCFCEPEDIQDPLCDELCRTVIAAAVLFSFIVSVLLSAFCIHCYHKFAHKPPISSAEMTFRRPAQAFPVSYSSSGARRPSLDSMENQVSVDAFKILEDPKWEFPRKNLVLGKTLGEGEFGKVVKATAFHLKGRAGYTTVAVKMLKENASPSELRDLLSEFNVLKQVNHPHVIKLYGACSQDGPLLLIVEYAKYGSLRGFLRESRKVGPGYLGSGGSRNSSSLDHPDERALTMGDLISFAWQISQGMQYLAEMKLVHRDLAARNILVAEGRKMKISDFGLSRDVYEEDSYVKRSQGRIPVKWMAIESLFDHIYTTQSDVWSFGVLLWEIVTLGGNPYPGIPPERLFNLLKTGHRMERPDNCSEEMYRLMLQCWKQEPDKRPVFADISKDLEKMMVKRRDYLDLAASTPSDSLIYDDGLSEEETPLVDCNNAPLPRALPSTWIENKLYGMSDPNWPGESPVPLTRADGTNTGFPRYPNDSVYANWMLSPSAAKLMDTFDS

[12] = target: Angiopoietin-1 receptor (Homo sapiens) (UniProt Q02763); test: Inhibition of GST-tagged human TIE2 at 5 uM preincubated for 20 mins followed by [33P]-ATP addition measured after 2 hrs by Hot-Spot kinase assay; in short: as §2
[13] = target: Tyrosine-protein kinase receptor UFO (Homo sapiens) (UniProt P30530); test: Inhibition of GST-tagged human AXL at 5 uM preincubated for 20 mins followed by [33P]-ATP addition measured after 2 hrs by Hot-Spot kinase assay; in short: as §2
Chain of Tyrosine-protein kinase receptor UFO (Homo sapiens) (P30530 whole entry): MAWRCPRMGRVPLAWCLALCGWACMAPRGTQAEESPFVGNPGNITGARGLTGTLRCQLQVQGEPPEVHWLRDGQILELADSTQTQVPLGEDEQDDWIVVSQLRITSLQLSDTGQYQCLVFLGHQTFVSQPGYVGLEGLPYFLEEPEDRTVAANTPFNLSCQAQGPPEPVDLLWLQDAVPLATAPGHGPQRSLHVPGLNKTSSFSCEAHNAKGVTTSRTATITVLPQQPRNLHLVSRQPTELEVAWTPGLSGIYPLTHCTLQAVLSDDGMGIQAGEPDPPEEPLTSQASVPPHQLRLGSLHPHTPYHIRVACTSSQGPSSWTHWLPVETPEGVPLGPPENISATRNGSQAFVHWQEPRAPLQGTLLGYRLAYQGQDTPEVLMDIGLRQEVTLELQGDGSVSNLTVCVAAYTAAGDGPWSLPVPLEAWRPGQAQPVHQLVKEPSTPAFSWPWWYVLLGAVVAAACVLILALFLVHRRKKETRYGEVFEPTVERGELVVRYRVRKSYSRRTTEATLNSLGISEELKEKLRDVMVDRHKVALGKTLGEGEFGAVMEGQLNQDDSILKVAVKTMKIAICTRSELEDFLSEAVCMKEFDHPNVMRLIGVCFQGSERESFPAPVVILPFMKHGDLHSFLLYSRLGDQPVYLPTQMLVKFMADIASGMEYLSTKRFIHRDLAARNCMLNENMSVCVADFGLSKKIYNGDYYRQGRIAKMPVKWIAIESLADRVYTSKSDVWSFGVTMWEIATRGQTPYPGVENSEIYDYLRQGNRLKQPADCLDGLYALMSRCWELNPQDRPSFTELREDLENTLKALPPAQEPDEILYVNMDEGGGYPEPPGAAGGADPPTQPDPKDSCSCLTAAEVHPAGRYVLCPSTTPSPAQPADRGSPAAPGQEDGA

[14] = target: T1, Hepatocyte growth factor receptor; test: Inhibition of HGF-induced c-MET phosphorylation at Tyr1234/1235 in human MKN45 cells after 1 hr by Western blot analysis; type: cell-based
In short: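 MKN45 cells were plated at 2x10^4 per well in RPMI-1640 with 10% FPS and treated with a range of doses for 1 h. Lysis was in ice-cold RIPA with protease inhibitors. Lysate holding 30 µg protein (BCA) was run on SDS-PAGE and blotted to PVDF. Membranes were blocked in 5% skim milk, given primary antibody overnight at 4 °C, then HRP secondary for 1 h at room temperature, and read by ECL.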

[15] = target: Tyrosine-protein kinase ABL1 (Homo sapiens) (UniProt P00519); test: Inhibition of GST-tagged human ABL1 at 5 uM preincubated for 20 mins followed by [33P]-ATP addition measured after 2 hrs by Hot-Spot kinase assay; in short: as §2
[16] = target: Receptor-type tyrosine-protein kinase FLT3 (Homo sapiens) (UniProt P36888); test: Inhibition of GST-tagged human FLT3 at 5 uM preincubated for 20 mins followed by [33P]-ATP addition measured after 2 hrs by Hot-Spot kinase assay; in short: as §2
[17] = target: ALK tyrosine kinase receptor (Homo sapiens) (UniProt Q9UM73); test: Inhibition of GST-tagged human ALK at 5 uM preincubated for 20 mins followed by [33P]-ATP addition measured after 2 hrs by Hot-Spot kinase assay; in short: as §2
Chain of ALK tyrosine kinase receptor (Homo sapiens) (Q9UM73 19-1620 limits assumed): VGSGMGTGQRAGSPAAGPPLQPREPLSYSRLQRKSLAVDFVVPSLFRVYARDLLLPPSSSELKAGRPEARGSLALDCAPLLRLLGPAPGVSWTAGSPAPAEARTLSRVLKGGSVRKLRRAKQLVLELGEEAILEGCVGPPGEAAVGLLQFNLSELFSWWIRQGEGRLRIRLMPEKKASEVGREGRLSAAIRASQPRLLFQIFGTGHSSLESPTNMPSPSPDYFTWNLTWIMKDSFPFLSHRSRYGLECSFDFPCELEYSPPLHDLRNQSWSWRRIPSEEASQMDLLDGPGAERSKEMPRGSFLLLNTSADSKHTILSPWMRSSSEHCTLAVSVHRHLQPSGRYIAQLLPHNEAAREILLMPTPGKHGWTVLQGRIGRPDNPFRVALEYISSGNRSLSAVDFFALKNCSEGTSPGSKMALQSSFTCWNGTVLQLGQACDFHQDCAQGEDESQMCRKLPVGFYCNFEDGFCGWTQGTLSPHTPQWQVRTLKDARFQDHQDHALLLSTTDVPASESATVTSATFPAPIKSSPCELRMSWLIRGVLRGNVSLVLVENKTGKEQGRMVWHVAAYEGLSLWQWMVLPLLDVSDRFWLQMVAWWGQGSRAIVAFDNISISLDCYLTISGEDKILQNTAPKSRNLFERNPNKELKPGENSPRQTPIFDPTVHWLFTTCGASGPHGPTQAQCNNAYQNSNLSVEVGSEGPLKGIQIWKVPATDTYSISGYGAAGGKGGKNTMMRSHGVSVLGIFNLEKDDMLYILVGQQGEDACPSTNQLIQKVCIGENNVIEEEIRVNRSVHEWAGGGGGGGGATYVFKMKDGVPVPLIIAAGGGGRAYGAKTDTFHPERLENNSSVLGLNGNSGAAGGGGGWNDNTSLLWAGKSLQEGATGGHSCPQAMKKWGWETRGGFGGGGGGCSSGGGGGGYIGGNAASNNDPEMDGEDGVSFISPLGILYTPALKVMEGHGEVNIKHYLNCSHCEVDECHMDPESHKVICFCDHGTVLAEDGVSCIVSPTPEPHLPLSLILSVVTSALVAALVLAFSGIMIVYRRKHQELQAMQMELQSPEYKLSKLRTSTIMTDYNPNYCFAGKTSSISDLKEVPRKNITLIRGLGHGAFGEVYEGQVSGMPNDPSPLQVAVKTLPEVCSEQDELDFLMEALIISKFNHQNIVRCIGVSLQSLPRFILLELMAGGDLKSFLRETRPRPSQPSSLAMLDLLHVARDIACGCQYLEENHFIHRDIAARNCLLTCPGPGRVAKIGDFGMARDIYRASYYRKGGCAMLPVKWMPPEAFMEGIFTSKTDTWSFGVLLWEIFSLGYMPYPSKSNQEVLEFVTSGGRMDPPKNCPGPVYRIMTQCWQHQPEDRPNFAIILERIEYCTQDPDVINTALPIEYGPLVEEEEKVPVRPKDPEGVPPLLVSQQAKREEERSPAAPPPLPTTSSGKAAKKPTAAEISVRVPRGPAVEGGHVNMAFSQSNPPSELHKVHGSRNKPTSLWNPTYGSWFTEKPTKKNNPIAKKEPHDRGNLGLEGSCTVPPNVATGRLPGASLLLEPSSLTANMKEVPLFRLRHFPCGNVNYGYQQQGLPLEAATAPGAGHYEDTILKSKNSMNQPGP

[18] = target: BDNF/NT-3 growth factors receptor (Homo sapiens) (UniProt Q16620); test: Inhibition of GST-tagged human TRKB at 5 uM preincubated for 20 mins followed by [33P]-ATP addition measured after 2 hrs by Hot-Spot kinase assay; in short: as §2
[19] = target: Vascular endothelial growth factor receptor 2 (Homo sapiens) (UniProt P35968); test: Inhibition of GST-tagged human KDR at 5 uM preincubated for 20 mins followed by [33P]-ATP addition measured after 2 hrs by Hot-Spot kinase assay; in short: as §2
[20] = target: Mast/stem cell growth factor receptor Kit (Homo sapiens) (UniProt P10721); test: Inhibition of GST-tagged human c-KIT at 5 uM preincubated for 20 mins followed by [33P]-ATP addition measured after 2 hrs by Hot-Spot kinase assay; in short: as §2

Compound | Activity (EBC-1 [1]) [%] | Activity (EBC-1 [2]) [%] | Activity (SNU-5) [%] | IC50 (EBC-1 [3]) [nM] | Activity (MKN-45 [4]) [%] | Activity (MKN-45 [5]) [%] | IC50 [6] [nM] | other results
COc1ccc2c(OCc3nnc4sc(-c5cc[nH]c5)nn34)ccnc2c1 | 90.6 | 85.9 | 71.5 | 353 | 70.5 | 71.1 |  | 
COc1ccc(-c2nn3c(COc4ccnc5cc(OC)ccc45)nnc3s2)cc1 | 89.1 | 85.2 | 74.5 | 161 | 72 | 76.4 |  | 
COc1ccc2c(OCc3nnc4sc(-c5cc(F)c(F)c(F)c5)nn34)ccnc2c1 | 89.3 | 84.5 | 44.7 | 403 | 29.8 |  |  | 
Cn1cc(-c2nn3c(Cc4ccc(OCCN5CCOCC5)cc4)nnc3s2)cn1 |  |  |  |  |  |  | > 10000 | 
COc1cccc(-c2nn3c(COc4ccnc5cc(OC)ccc45)nnc3s2)c1 | 91.5 | 85.4 | 65.7 | 472 | 66.6 | 37.8 |  | 
COc1ccc2c(OCc3nnc4sc(-c5cccc(F)c5)nn34)ccnc2c1 | 86.7 | 81.4 | 66.3 | 504 | 71.3 | 13.2 |  | 
CN(C)C(=O)COc1ccc(Cc2nnc3sc(-c4cnn(C)c4)nn23)cc1 |  |  |  |  |  |  | > 10000 | 
COc1ccc2c(OCc3nnc4sc(-c5cccn5C)nn34)ccnc2c1 | 7.4 | 86.3 | 14.5 |  | 28.1 |  |  | 
COc1ccc2[nH]c(-c3nn4c(COc5ccnc6cc(OC)ccc56)nnc4s3)cc2c1 | 82.2 | 84 | 60 | 85.6 | 61.2 | 75.3 |  | 
O=C(Oc1ccc(Cc2nnc3sc(-c4cc5ccccc5[nH]4)nn23)cc1)c1cc2ccccc2[nH]1 |  |  |  |  |  |  | > 10000 | 
C[C@@H](Oc1cc(-c2cnn(C3CCNCC3)c2)cnc1N)c1c(Cl)ccc(F)c1Cl [CRIZOTINIB] | 93.1 | 94.4 | 80 | 39 | 77.7 | 82.6 |  | 
COc1ccc2c(OCc3nnc4sc(-c5cc6ccccc6n5C)nn34)ccnc2c1 | 91.6 | 87 | 67.7 | 313 | 74.1 | 60.8 |  | 
COc1ccc(Cc2nnc3sc(-c4cc5ccccc5[nH]4)nn23)cc1 | 86.5 | 87.3 | 70.2 | 107 | 76.3 | 78.1 | 79.3 | 
CNC(=O)COc1ccc(Cc2nnc3sc(-c4cnn(C)c4)nn23)cc1 |  |  |  |  |  |  | > 10000 | 
Cn1cc(C(=O)Oc2ccc(Cc3nnc4sc(-c5cnn(C)c5)nn34)cc2)cn1 |  |  |  |  |  |  | > 10000 | 
COc1ccc2c(OCc3nnc4sc(-c5ccn(CC6CC6)c5)nn34)ccnc2c1 | 87.2 | 75.9 | 52.2 | 351 | 66.6 | 41.1 |  | 
COc1ccc2c(OCc3nnc4sc(-c5cc6cc(F)ccc6[nH]5)nn34)ccnc2c1 |  | 42.3 | 54.4 |  | 47.7 |  |  | 
COCCn1ccc(-c2nn3c(COc4ccnc5cc(OC)ccc45)nnc3s2)c1 | 89 | 78.6 | 46.1 | 327 | 73 | 71.1 |  | 
COc1ccc2c(OCc3nnc4sc(-c5ccc[nH]5)nn34)ccnc2c1 | 80.5 | 83.7 | 72.4 | 149 | 76.8 | 79.3 |  | 
COc1ccc2c(OCc3nnc4sc(-c5cnn(C)c5)nn34)ccnc2c1 | 90.9 | 84.4 | 68.7 | 88 | 71.9 | 73.6 | 2.02 | inhibition [7]: -0.81%; inhibition [8]: -3.29%; IC50 [9]: 1370 nM; inhibition [10]: 0.28%; inhibition [11]: -0.73%; inhibition [12]: -7.71%; inhibition [13]: 11.1%; inhibition [14]: Dose-dependent effect; inhibition [15]: 14.9%; inhibition [16]: 69.7%; inhibition [17]: -1.59%; inhibition [18]: 0.04%; inhibition [19]: -3.93%; inhibition [20]: 10.9%
COc1ccc2c(OCc3nnc4sc(-c5ccn(C6CCCC6)c5)nn34)ccnc2c1 | 41.3 | 72.1 | 42 |  | 47.6 |  |  | 
COc1ccc2c(OCc3nnc4sc(-c5ccc(F)cc5)nn34)ccnc2c1 | 89.4 | 83.1 | 65.8 | 187 | 71 | 68.5 |  | 
COc1ccc2c(OCc3nnc4sc(-c5ccncc5)nn34)ccnc2c1 | 91.6 | 83.7 | 65.7 | 289 | 73 | 73.8 |  | 

Source: ChEMBL document CHEMBL4229371, “Discovery of [1,2,4]triazolo[3,4-b][1,3,4]thiadiazole derivatives as novel, potent and selective c-Met kinase inhibitors: Synthesis, SAR study, and biological activity” (Eur J Med Chem, 2018)
